High-throughput results (PubChem BioAssay)
In the library only some 2.5% were active in any assay of this set; here they are far more common.
SENP1 inh = blocks the human SENP1 SUMO protease catalytic domain; recombinant SENP1 catalytic domain, CyPet-SUMO1-YPet FRET cleavage; inhibition, % at 10 µM; 360,000 compounds, 0.21% hits; Q9P0U3;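 active means inhibition at least 30% at 10 µM, raw YFP signal under a set limit, fluorescence ratio 0.5 to 1.5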;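 further: 0% = enzyme with DMSO and 100% = no enzyme wells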
Target sequence (Q9P0U3 419-644 limits assumed): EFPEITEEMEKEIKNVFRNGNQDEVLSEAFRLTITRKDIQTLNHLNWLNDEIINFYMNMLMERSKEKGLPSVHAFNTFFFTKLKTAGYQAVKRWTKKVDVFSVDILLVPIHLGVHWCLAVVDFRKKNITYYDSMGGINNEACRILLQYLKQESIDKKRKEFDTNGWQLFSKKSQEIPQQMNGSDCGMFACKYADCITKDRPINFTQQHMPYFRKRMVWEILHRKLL
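Test system: human SENP1 catalytic domain; medium: Tris pH 8 buffer plus EDTA, NaCl, BME, BSA, NP40, catalase; incubation: 50 min reaction at room temperature; technique: FRET, CFP and YFP emission; controls: no-enzyme low control and enzyme-plus-DMSO high control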
SENP6 inh = SENP6 protease inhibition; Recombinant SENP6 catalytic domain, aminoluciferin luminescence; inhibition, % at 10 µM; 330,000 compounds, 1.8% hits;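 active means inhibition above about 50% at the single tested dose, limit read from the data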;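 further: plate controls were DMSO wells with enzyme for no effect and DMSO wells lacking enzyme for full effect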
SENP8 block-1 = blocks the human protease SENP8; Q96LD8; purified SENP8, Z-RLRGG-aminoluciferin cleavage, luminescence; inhibition, % at 10 µM; 330,000 compounds, 1.2% hits; in the data active means inhibition above about 50%
SENP8 block-2 = inhibitors of human SENP8 protease; Q96LD8; recombinant SENP8, Nedd8 substrate fluorescence; inhibition, % at 20 µM; 360,000 compounds, 0.64% hits; AID 602440; in the data active means inhibition mostly above about 40%, no sharp cut-off; inactive means mostly below about 27%
SENP7 inh = inhibitors of human SENP7 protease; Q9BQF6; recombinant SENP7, Z-RLRGG-aminoluciferin luminescence, 40 min; 330,000 compounds, 1.5% hits; inhibition, % at 5 µM;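 active means inhibition above about 50% at the single test dose, limit read from the data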;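 further: plate controls were DMSO with enzyme for no effect and no enzyme buffer wells for full effect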
Target sequence (Q9BQF6 706-1050 limits assumed): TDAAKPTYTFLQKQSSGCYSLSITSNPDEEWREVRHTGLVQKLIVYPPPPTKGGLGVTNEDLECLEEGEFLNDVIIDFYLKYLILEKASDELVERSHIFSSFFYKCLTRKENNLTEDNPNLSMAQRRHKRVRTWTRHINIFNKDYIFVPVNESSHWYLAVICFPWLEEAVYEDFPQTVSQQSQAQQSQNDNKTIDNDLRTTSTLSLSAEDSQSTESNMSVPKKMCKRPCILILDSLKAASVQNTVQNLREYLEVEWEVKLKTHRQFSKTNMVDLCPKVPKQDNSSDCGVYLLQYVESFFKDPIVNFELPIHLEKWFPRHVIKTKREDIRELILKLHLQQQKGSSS
SENP1 inh conf = confirmation of human SENP1 SUMO protease inhibitors; shares compounds with SENP1 inh; recombinant SENP1, CyPet-SUMO1-YPet FRET cleavage; inhibition, % at 10 µM; 520 compounds, 34% hits; in the data active means inhibition mostly above about 35%, no sharp cut-off; inactive means mostly below about 32%;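 further: 0% = enzyme with DMSO and 100% = no enzyme control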
SENP1 kin conf = SENP1 (human) inhibition, kinetic confirmation | 520 compounds, 26% hits | recombinant SENP1, CyPet-SUMO1-YPet FRET kinetic cleavage | inhibition, % at 10 µM | shares compounds with SENP1 inh; in the data active means inhibition mostly above about 32%, no sharp cut-off; inactive means mostly below about 29%;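 further: 0% = DMSO with enzyme and 100% = no enzyme substrate only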
* marks the source's active call; other numbers are inactive results.

`COc1ccc(OC)c(/C=N/N=C(\N)c2nonc2N)c1` gave SENP1 inh 2, SENP6 inh -13, SENP8 block-1 -1, SENP8 block-2 10 and SENP7 inh 1.
`O=C1CCCc2c1cc(C(=O)Nc1ccc(Br)cn1)c(=O)n2-c1ccccc1` gave SENP1 inh 70*, SENP6 inh 6, SENP8 block-1 -4, SENP8 block-2 -96, SENP7 inh -5, SENP1 inh conf -10 and SENP1 kin conf -8.
C=CCc1c(C)nc(-c2ccccc2)nc1Nc1ccccc1O was read as SENP1 inh 47*, SENP6 inh -6, SENP8 block-1 -4, SENP8 block-2 13, SENP7 inh 4, SENP1 inh conf 15 and SENP1 kin conf 11.
CCSc1ncc(Cl)c(C(=O)Nc2sc3c(c2C(=O)NCc2cccnc2)CCCC3)n1 was read as SENP1 inh 41*, SENP6 inh -16, SENP8 block-1 1, SENP8 block-2 16, SENP7 inh 1, SENP1 inh conf 62* and SENP1 kin conf 44*.
Screening COc1cc(S(=O)(=O)Nc2ccc3nc(C)sc3c2)ccc1NC(C)=O returned SENP1 inh 36*, SENP6 inh -9, SENP8 block-1 -5, SENP8 block-2 -24, SENP7 inh 8, SENP1 inh conf 20 and SENP1 kin conf 16.
Screening CC1(C)CC(=O)C2=C(C1)Nc1ccccc1NC2c1ccccc1F (centres undefined) returned SENP1 inh 36*, SENP6 inh -6, SENP8 block-1 -8, SENP8 block-2 -1, SENP7 inh -2, SENP1 inh conf -2 and SENP1 kin conf -1.
For Cc1ccc(C(=O)NCC(=O)OCC(=O)NC2CCS(=O)(=O)C2)cc1C (centres undefined) the results were SENP1 inh 1, SENP6 inh -8, SENP8 block-1 -2, SENP8 block-2 2 and SENP7 inh 16.
COc1ccc([C@H]2CC(=O)C=C(c3cccc(Cl)c3O)C2)cc1OC was read as SENP1 inh 33*, SENP6 inh -3, SENP8 block-1 7, SENP8 block-2 9, SENP7 inh -3, SENP1 inh conf 74* and SENP1 kin conf 62*.
For O=C1c2cc(CO)cc(O)c2C(=O)c2c(O[C@@H]3OC(CO)[C@@H](O)[C@@H](O)[C@@H]3O)cccc21 (some centres undefined) the results were SENP1 inh 43*, SENP6 inh 8, SENP8 block-1 -5, SENP8 block-2 54*, SENP7 inh -1, SENP1 inh conf 45* and SENP1 kin conf 30.
`COc1ccccc1NC(=O)CON=C(N)CC(=O)NC1CCCCC1` gave SENP1 inh 55*, SENP6 inh -5, SENP8 block-1 -2, SENP8 block-2 -2, SENP7 inh -4, SENP1 inh conf 51* and SENP1 kin conf 46*.
Screening CCc1cccc(CC)c1-n1c(SCC(=O)N2CCc3ccccc3C2)nnc1-c1cccnc1 returned SENP1 inh 37*, SENP6 inh 1, SENP8 block-1 -5, SENP8 block-2 9, SENP7 inh -7, SENP1 inh conf 11 and SENP1 kin conf 14.
Screening CN1CCC(C)(C(=O)Nc2ccc3c(c2)OCCO3)C1 (centres undefined) returned SENP1 inh 3 and SENP8 block-2 20.
`CCc1noc(C)c1C(=O)NCCc1ccc(Cl)cc1` gave SENP1 inh 1, SENP6 inh -9, SENP8 block-1 -9, SENP8 block-2 7 and SENP7 inh 2.
For O=C(CN1CCC(C(=O)c2ccc3c(c2)OCCO3)CC1)NCc1ccc(F)cc1 the results were SENP1 inh -3, SENP6 inh -5, SENP8 block-1 -3, SENP8 block-2 6 and SENP7 inh 3.
`CCc1cc(Cn2nc(-c3ccccc3)cc2C(=O)NCc2cccc(Br)c2)on1` gave SENP1 inh 3, SENP6 inh -5, SENP8 block-1 -6, SENP8 block-2 13 and SENP7 inh -1.
O=C(c1ccc(-c2ccccc2Cl)o1)N1CCCCCCC1 was read as SENP1 inh -2 and SENP8 block-2 10.
`CC(C)c1ccc([C@@H]2O[C@H](CCc3ccccc3)CC3=C2C(=O)OC(C)(C)O3)cc1` gave SENP1 inh 0 and SENP8 block-2 12.
Cn1c(/C(C#N)=C(\O)c2ccc([N+](=O)[O-])s2)nc2ccccc21 was read as SENP1 inh 46*, SENP6 inh -14, SENP8 block-1 6, SENP8 block-2 16, SENP7 inh 5, SENP1 inh conf 11 and SENP1 kin conf 12.
Screening CCOc1cc(/C=C2\N=C3CCCCCN3C2=O)ccc1O returned SENP1 inh 39*, SENP6 inh -24, SENP8 block-1 -16, SENP8 block-2 -35, SENP7 inh -8, SENP1 inh conf 56* and SENP1 kin conf 50*.
N#C/C(=N\Nc1ccccc1Cl)C(=O)c1ccccc1 was read as SENP1 inh 3, SENP6 inh 21, SENP8 block-1 -6, SENP8 block-2 37 and SENP7 inh 1.
Clc1cc2c(nn1)Nc1ccccc1S2 was read as SENP1 inh 31*, SENP6 inh -24, SENP8 block-1 -2, SENP8 block-2 -5, SENP7 inh 0, SENP1 inh conf 15 and SENP1 kin conf 12.
Screening COc1ccc(-c2ccc3c(c2)S(=O)(=O)c2cccc(C(=O)NCc4ccccc4Cl)c2C3=O)cc1OC returned SENP1 inh 58*, SENP6 inh -14, SENP8 block-1 0, SENP8 block-2 2, SENP7 inh 7, SENP1 inh conf 15 and SENP1 kin conf 17.
O=C(NN1C(=O)C2C(c3ccccc3)C=CC(c3ccccc3)C2C1=O)c1ccccc1 (centres undefined) was read as SENP1 inh 41*, SENP6 inh -11, SENP8 block-1 -9, SENP8 block-2 11, SENP7 inh -9, SENP1 inh conf 6 and SENP1 kin conf 6.
`CCN1C(=O)[C@@H]2[C@H](C1=O)[C@@H]1C(=O)Nc3ccccc3C(=O)N1[C@@H]2c1cccc(Cl)c1` gave SENP1 inh 1, SENP6 inh -1, SENP8 block-1 4, SENP8 block-2 -55 and SENP7 inh -2.
For Cc1ccc(NC(=O)c2cccc(Oc3ccc([N+](=O)[O-])cc3)c2)c(C(=O)O)c1 the results were SENP1 inh 2, SENP6 inh 42, SENP8 block-1 24, SENP8 block-2 16 and SENP7 inh 2.
For COc1cc(CN(C)C)cc(C=O)c1O the results were SENP1 inh -1, SENP6 inh -11, SENP8 block-1 0, SENP8 block-2 13 and SENP7 inh -5.
`CC(C)(CN=C1NS(=O)(=O)c2ccccc21)CNC(=O)c1ccccc1` gave SENP1 inh 0, SENP6 inh -10, SENP8 block-1 -7, SENP8 block-2 0 and SENP7 inh -6.
CNC(=O)c1[nH]cnc1C(=O)Nc1ccc(OC)cc1 was read as SENP1 inh 1, SENP6 inh 2, SENP8 block-1 0, SENP8 block-2 11 and SENP7 inh -7.
